This is a sample that favours compounds with a hit; in the whole collection about 1.5% have one here.
hiPSC survival: increases survival of single human iPS cells; hiPSC single-cell survival, ATPlite luminescence; 100% = ROCK inhibitor wells, 0% = DMSO; 0.044% of 360,000 active; survival enhancement, % at 20 µM; AID 602274; in the data active = survival enhancement above about 18%;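 note: cells exposed to compounds for 16 hours before the ATP read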
APJ agonist: activates the human apelin receptor APJ. activation, % at 20 µM. CHO-K1 APJ PathHunter beta-arrestin, luminescence; 0% DMSO wells, 100% apelin. 0.11% of 330,000 active. AID 2520. P35414;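 active = activation more than six SD over the plate average, tested at 20 µM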
Target sequence (P35414 whole entry, looked up): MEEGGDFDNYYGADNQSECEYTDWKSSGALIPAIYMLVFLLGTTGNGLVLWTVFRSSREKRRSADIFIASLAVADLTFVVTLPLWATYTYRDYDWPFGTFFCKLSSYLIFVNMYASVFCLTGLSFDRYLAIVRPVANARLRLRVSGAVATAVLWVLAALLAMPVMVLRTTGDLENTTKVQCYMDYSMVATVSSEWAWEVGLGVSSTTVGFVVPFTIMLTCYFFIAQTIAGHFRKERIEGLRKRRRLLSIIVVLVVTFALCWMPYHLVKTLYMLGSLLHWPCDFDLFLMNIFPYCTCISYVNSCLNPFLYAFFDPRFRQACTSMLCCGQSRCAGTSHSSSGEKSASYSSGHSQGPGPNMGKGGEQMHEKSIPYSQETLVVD
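assay system = CHO-K1 APJ beta-arrestin complementation cell line | input = cell density 1000 per well | dosing = compound 20 µM once, DMSO 1% | timing = compound 90 min 25 °C, reagent 1 h | measured by = luminescence from split beta-galactosidase complementation, Galacton Star/Emerald II substrate | read-out basis = APJ agonist activity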
CCR6 antagonist: blocks CCL20-driven beta-arrestin recruitment at human CCR6; 0.49% of 340,000 active; CHO-K1 CCR6 PathHunter beta-arrestin, luminescence, CCL20-stimulated; P51684; inhibition, % at 20 µM;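 active = compounds whose inhibition of the agonist-driven luminescence signal at 20 µM reaches about 50%, limit read from the data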;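 note: cells stimulated with CCL20 at 14 nM final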
EBI2 antag: blocks human EBI2 receptor beta-arrestin signaling; P32249; EBI2 beta-arrestin recruitment, luminescence, 7a,25-OHC stimulated; inhibition, % at 5 µM; 0.81% of 360,000 active; AID 651636; in the data active = inhibition above about 38%;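 note: enzyme fragment complementation signal reports receptor beta-arrestin coupling in cells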
CXCR6 block: CXCR6 (human) receptor inhibition. O00574. CHO-K1 PathHunter CXCR6 beta-arrestin, luminescence. inhibition, % at 20 µM. 0.36% of 360,000 active. AID 602244; in the data active = inhibition above about 34%, passing the limit was not always enough;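 note: antagonist mode with CXCL16 agonist at 10 nM final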
Target sequence (O00574 whole entry, looked up): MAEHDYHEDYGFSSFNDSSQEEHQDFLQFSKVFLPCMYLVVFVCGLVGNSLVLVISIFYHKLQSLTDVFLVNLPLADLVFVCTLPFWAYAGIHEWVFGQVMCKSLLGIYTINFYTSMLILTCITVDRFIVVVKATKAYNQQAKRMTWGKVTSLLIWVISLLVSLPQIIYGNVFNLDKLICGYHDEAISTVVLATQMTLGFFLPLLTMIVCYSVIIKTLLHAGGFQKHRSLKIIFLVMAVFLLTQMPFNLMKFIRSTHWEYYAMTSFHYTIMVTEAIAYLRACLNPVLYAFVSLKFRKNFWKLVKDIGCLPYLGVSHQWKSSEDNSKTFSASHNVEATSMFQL
APJ antag: blocks the human apelin receptor APJ | CHO-K1 APJ beta-arrestin complementation, luminescence | 0.32% of 330,000 active | inhibition, % at 20 µM | P35414;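 active = inhibition above about 40% at 20 µM, limit read from the data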;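 note: cells challenged with 10 nM apelin-13 agonist together with compound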
EBI2 conf: confirmation of human EBI2 receptor antagonists. shares compounds with EBI2 antag. EBI2 beta-arrestin luminescence, 7a,25-OHC antagonism. inhibition, % at 5 µM. 29% of 2,400 active. AID 651997;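 active = inhibition of at least 50%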
EBI2 agonist: EBI2 agonism counter-screen; activation, % at 5 µM; EBI2-expressing cells, agonist mode, luminescence, 60 min; 0% vehicle, 100% 7α,25-dihydroxycholesterol control; AID 652000; 2,400 tested, under 10 active; shares compounds with EBI2 antag;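 active = activation of at least 50%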
bGal cs: beta-galactosidase inhibition counter-screen; inhibition, % at 5 µM; 1% of 2,400 active; shares compounds with EBI2 antag; AID 652176; purified beta-galactosidase, luminescent Galacton Star, 15 min;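 active = replicate-average signal at least 3 plate SD below neutral wells, shown as high inhibition, flagging enzyme-inhibiting false positives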;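 note: higher means stronger loss of beta-gal luminescence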
Each line names hits and unclear results; the compound was inactive in the other large screens (follow-up assays come after a bar, where shown).

CC1(C(=O)Nc2ccc3c(c2)OCCO3)CCN1C(=O)c1cccc(F)c1 (stereo not drawn)	none (no result: APJ agonist, CCR6 antagonist, APJ antag)
CCOc1ccc(NCc2nnc(SCC(=O)Nc3nc(-c4ccccc4)cs3)n2-c2ccccc2)cc1	EBI2 antag 46 | EBI2 conf inactive | EBI2 agonist inactive | bGal cs inactive
CC(NC(=O)/C=C/c1ccc(Br)cc1)c1ccccc1 (stereo not drawn)	EBI2 antag 44 | EBI2 conf inactive | EBI2 agonist inactive | bGal cs inactive
COc1ccc(/C=C2\SC(N3CCCCC3)=NC2=O)cc1OC	none
CC(=O)c1ccc(N2CCN(C(=O)c3cc4c(C)nc5ccccc5c4o3)CC2)cc1	none
O=C(c1ccc(OC2CCN(CCc3ccccc3)CC2)cc1)N1CCC[C@H]1CO	none
NNc1ccc2c(C(F)(F)F)cc(C(F)(F)F)nc2n1	none
COc1ccc(Cl)cc1-c1nc(SCC(=O)NCC2CCCO2)n[nH]1 (stereo not drawn)	none
Cc1ccc(-c2cnc3c(Nc4cccc(OC(F)(F)C(F)F)c4)nccn23)cc1	none (no result: APJ agonist, CCR6 antagonist, APJ antag)
OCc1cccc(-c2cnc3c(Nc4cccc(OC(F)(F)C(F)F)c4)nccn23)c1	EBI2 antag 51 (no result: APJ agonist, CCR6 antagonist, APJ antag) | EBI2 conf 51 | EBI2 agonist inactive | bGal cs inactive
COc1ccc(NC(=O)c2ccccc2NS(=O)(=O)c2ccc(CNC(C)=O)cc2)c(OC)c1	none
COc1ccccc1N1CCN(C(=O)c2oc3cc(C)c(C)cc3c2C)CC1	EBI2 antag 59 (no result: APJ agonist, APJ antag) | EBI2 conf inactive | EBI2 agonist inactive | bGal cs inactive
Cc1ccc(C(=O)CC(=O)c2ccc(C(C)(C)C)cc2)cc1	none
CCOCCCNS(=O)(=O)c1ccc(NC(=O)C2CC(=O)N(c3ccc(C)cc3)C2)cc1 (stereo not drawn)	EBI2 antag 65 | EBI2 conf inactive | EBI2 agonist inactive | bGal cs inactive
CCOc1ccc(NC(=O)C2C3C=CC4(O3)C2C(=O)N(Cc2cccnc2)C4C(=O)NC2CCCCC2)cc1 (stereo not drawn)	none
S=C(N/N=C/c1ccccc1Cl)Nc1ccccc1	EBI2 antag 43 | EBI2 conf inactive | EBI2 agonist inactive | bGal cs inactive
Cc1cc(CNCCN(C)C)c(C)n1-c1cc(S(=O)(=O)N2CCOCC2)ccc1N1CCCC1	none (no result: APJ agonist, APJ antag)
COc1ccc(-c2cc(C(=O)N3CCN(c4ccccc4OC)CC3)no2)cc1OC	none
Cc1cnc(=O)[nH]c1SCc1ccccc1F	none
O=c1[nH]cnc2c1ncn2C1CCC(CO)O1 (stereo not drawn)	none (no result: APJ agonist, CCR6 antagonist, APJ antag)
O=C(NC(c1ccccc1)c1ccc2ccccc2n1)C1CCN(CCOc2ccc(Cl)cc2)CC1 (stereo not drawn)	EBI2 antag 60.5 (no result: APJ agonist, CCR6 antagonist, APJ antag) | EBI2 conf 58.8 | EBI2 agonist inactive | bGal cs inactive
CCSc1nnc(NC(=O)CCNS(=O)(=O)c2ccccc2F)s1	none
CCOC(=O)c1cnn(-c2nc(-c3ccc(C)cc3)cs2)c1C(F)(F)F	EBI2 antag 45 (no result: APJ agonist, APJ antag) | EBI2 conf inactive | EBI2 agonist inactive | bGal cs inactive
O=c1n(Cc2ccccc2)c2cc(Cl)cnc2n1Cc1ccccc1	EBI2 antag 71 | EBI2 conf 50 | EBI2 agonist inactive | bGal cs inactive
CCCS(=O)(=O)N1CCN(C(=O)c2ccc(-c3ccccc3)cc2)CC1	EBI2 antag 73 | EBI2 conf inactive | EBI2 agonist inactive | bGal cs inactive
CCN(CC)CCNC(=O)CCc1c(C)nc2c(c(C)nn2-c2ccc(C)cc2)c1C	none
COc1ccc(CCC(=O)N2CCN(S(=O)(=O)c3ccc(OC(F)(F)F)cc3)CC2)cc1	EBI2 antag 53.5 | EBI2 conf inactive | EBI2 agonist inactive | bGal cs inactive
CC(=O)N1CCN(Cc2cc(=O)oc3ccccc23)CC1	none (no result: APJ agonist, CCR6 antagonist, APJ antag)
CCn1ncc(Br)c1C(=O)NC1CCCCCCC1	none
COc1ccc(C2N(c3ccc(C)cc3)CCN2c2ccc(C)cc2)cc1O	EBI2 antag 73 | EBI2 conf inactive | EBI2 agonist inactive | bGal cs inactive
CCCCn1c2ccc(C)cc2c2nnc(SCCN3CCCCC3)nc21	EBI2 antag 69 | EBI2 conf inactive | EBI2 agonist inactive | bGal cs inactive
O=C(c1cccs1)c1ccccc1Cc1cccs1	none (no result: APJ agonist, APJ antag)
O=C(c1cccc(F)c1)N1CCN(C(=O)c2cc(-c3ccc(Cl)cc3Cl)on2)CC1	EBI2 antag 44 | EBI2 conf inactive | EBI2 agonist inactive | bGal cs inactive
Cc1cc(C(=O)N2CCN(C(c3ccccc3)c3ccccc3)CC2)no1	none
COc1ccc(-c2cc3nc(-c4ccccc4)cc(N4CCN(C(=O)c5ccccc5)CC4)n3n2)cc1	none (no result: APJ agonist, CCR6 antagonist, APJ antag)
CN(O)/C=C1\C(=O)Nc2ccccc21	none
CCOC(=O)C1CCN(C2=NC(=O)/C(=C/c3ccc(Cl)cc3)S2)CC1	EBI2 antag 86.7 | EBI2 conf 65.9 | EBI2 agonist inactive | bGal cs inactive
O=C(c1cc2c(s1)-c1ccccc1OC2)N1CCN(c2ccccc2)CC1	EBI2 antag 60.1 | EBI2 conf 54.8 | EBI2 agonist inactive | bGal cs inactive
O=C(c1ccccc1)c1sc(Nc2ccc3c(c2)OCO3)nc1-c1ccccc1	EBI2 antag 50 (no result: APJ agonist, CCR6 antagonist, APJ antag) | EBI2 conf inactive | EBI2 agonist inactive | bGal cs inactive
Cc1ccc(OCC(=O)Nc2ccc(C)c(F)c2)c([N+](=O)[O-])n1	none
COc1ccccc1CNc1cc(CSc2ccc(Cl)cc2)nc(C)n1	EBI2 antag 48.5 | EBI2 conf inactive | EBI2 agonist inactive | bGal cs inactive

Compound activity as filed in PubChem.
